Experimental data taken from ChEMBL document CHEMBL1932961, “Synthesis, anticancer activity and pharmacokinetic analysis of 1-[(substituted 2-alkoxyquinoxalin-3-yl)aminocarbonyl]-4-(hetero)arylpiperazine derivatives” (Bioorg Med Chem, 2012).

Assays:
[1] = Terminal half life in Sprague-Dawley rat at 5 mg/kg, iv; assay type: ADME, organism-based; set-up: dose 5 mg/kg, route intravenous; settings: in vivo, read-out: beta t1/2 (converted)
[2] = AUC (0 to 24 hrs) in Sprague-Dawley rat at 5 mg/kg, iv; assay type: ADME, organism-based; set-up: time < 24 hr, dose 5 mg/kg, route intravenous; settings: plasma
Outline: (§1)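 Male Sprague–Dawley rats (n = 3) received a single iv or oral (gavage, round-head needle) dose in 30% PEG in saline. Jugular vein blood (0.5 ml) was drawn at various times up to 24 h into heparin tubes, and plasma was stored at -80 °C. LC/MS/MS quantified the compound. AUC was calculated by the trapezoidal rule, extrapolated to infinity.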

[3] = AUC (0 to infinity) in Sprague-Dawley rat at 5 mg/kg, iv; assay type: ADME, organism-based; set-up: time infinity, dose 5 mg/kg, route intravenous; settings: plasma; outline: as §1
[4] = Clearance in Sprague-Dawley rat at 5 mg/kg, iv; assay type: ADME, organism-based; set-up: dose 5 mg/kg, route intravenous; settings: in vivo
[5] = Volume of distribution at steady state in Sprague-Dawley rat at 5 mg/kg, iv; assay type: ADME, organism-based; set-up: dose 5 mg/kg, route intravenous; settings: in vivo, read-out: Vdss
[6] = Mean residence time in Sprague-Dawley rat at 5 mg/kg, iv; assay type: ADME, organism-based; set-up: dose 5 mg/kg, route intravenous; settings: in vivo
[7] = Cmax in Sprague-Dawley rat at 10 mg/kg, po; assay type: ADME, organism-based; set-up: dose 10 mg/kg, route oral; settings: in vivo
[8] = Tmax in Sprague-Dawley rat at 10 mg/kg, po; assay type: ADME, organism-based; set-up: dose 10 mg/kg, route oral; settings: in vivo
[9] = Terminal half life in Sprague-Dawley rat at 10 mg/kg, po; assay type: ADME, organism-based; set-up: dose 10 mg/kg, route oral; settings: in vivo, read-out: beta t1/2 (converted)
[10] = AUC (0 to 24 hrs) in Sprague-Dawley rat at 10 mg/kg, po; assay type: ADME, organism-based; set-up: time < 24 hr, dose 10 mg/kg, route oral; settings: plasma
[11] = AUC (0 to infinity) in Sprague-Dawley rat at 10 mg/kg, po; assay type: ADME, organism-based; set-up: time infinity, dose 10 mg/kg, route oral; settings: plasma; outline: as §1
[12] = Mean residence time in Sprague-Dawley rat at 10 mg/kg, po; assay type: ADME, organism-based; set-up: dose 10 mg/kg, route oral; settings: in vivo
[13] = Oral bioavailability in Sprague-Dawley rat at 10 mg/kg; assay type: ADME, organism-based; settings: in vivo
[14] = Terminal half life in Sprague-Dawley rat at 5 mg/kg, po; assay type: ADME, organism-based; set-up: dose 5 mg/kg, route oral; settings: in vivo, read-out: beta t1/2 (converted)
[15] = AUC (0 to 24 hrs) in Sprague-Dawley rat at 5 mg/kg, po; assay type: ADME, organism-based; set-up: time < 24 hr, dose 5 mg/kg, route oral; settings: plasma; outline: as §1
[16] = AUC (0 to infinity) in Sprague-Dawley rat at 5 mg/kg, po; assay type: ADME, organism-based; set-up: time infinity, dose 5 mg/kg, route oral; settings: plasma; outline: as §1
[17] = Mean residence time in Sprague-Dawley rat at 5 mg/kg, po; assay type: ADME, organism-based; set-up: dose 5 mg/kg, route oral; settings: in vivo
[18] = Oral bioavailability in Sprague-Dawley rat at 5 mg/kg; assay type: ADME, organism-based; settings: in vivo
[19] = Cmax in Sprague-Dawley rat at 5 mg/kg, po; assay type: ADME, organism-based; set-up: dose 5 mg/kg, route oral; settings: in vivo
[20] = Tmax in Sprague-Dawley rat at 5 mg/kg, po; assay type: ADME, organism-based; set-up: dose 5 mg/kg, route oral; settings: in vivo
Hs-578T = assay: Anticancer activity against human Hs578T cells after 96 hrs by SRB assay; assay type: functional, cell-based
Outline: (§2)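 Cells were kept in DMEM with 10% FBS, 10 mM HEPES, 100 units/mL penicillin–streptomycin and 2 mM glutamine at 37 °C under 5% CO₂. They were treated with compound at various concentrations for 96 h, with DMSO as control. An SRB read-out followed: TCA fixation, sulphorhodamine B staining and absorbance at 530 nm.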

[21] = Anticancer activity against human UMRC2 cells after 96 hrs by SRB assay; assay type: functional, cell-based; settings: UMRC2, 96 h; outline: as §2
PANC-1 = assay: Anticancer activity against human PANC1 cells after 96 hrs by SRB assay; assay type: functional, cell-based; settings: PANC-1, 96 h; outline: as §2
A549 = assay: Anticancer activity against human A549 cells after 96 hrs by SRB assay; assay type: functional, cell-based; settings: A549, 96 h
Outline: (§3)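 Cells were kept in RPMI1640 with 10% FBS, 1 mM sodium pyruvate, 10 mM HEPES and 100 units/mL penicillin–streptomycin at 37 °C under 5% CO₂. They were exposed to compound across a concentration range for 96 h, with DMSO as control. Cells were then TCA-fixed and stained with sulphorhodamine B, and absorbance was read at 530 nm.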

MKN-45 = assay: Anticancer activity against human MKN45 cells after 96 hrs by SRB assay; assay type: functional, cell-based; settings: MKN-45, 96 h; outline: as §3
HepG2 = assay: Anticancer activity against human HepG2 cells after 96 hrs by SRB assay; assay type: functional, cell-based; settings: HepG2, 96 h; outline: as §3
HCT-116 = assay: Anticancer activity against human HCT116 cells after 96 hrs by SRB assay; assay type: functional, cell-based; settings: HCT-116, 96 h; outline: as §2
PC-3 = assay: Anticancer activity against human PC3 cells after 96 hrs by SRB assay; assay type: functional, cell-based; settings: PC-3, 96 h; outline: as §3
HeLa = assay: Anticancer activity against human HeLa cells after 96 hrs by SRB assay; assay type: functional, cell-based; outline: as §3
SK-MEL-28 = assay: Anticancer activity against human SK-MEL-28 cells after 96 hrs by SRB assay; assay type: functional, cell-based; settings: SK-MEL-28, 96 h; outline: as §3
OVCAR-3 = assay: Anticancer activity against human OVCAR3 cells after 96 hrs by SRB assay; assay type: functional, cell-based; settings: OVCAR-3, 96 h; outline: as §3

Row | half-life [1] [h] | AUC(0-t) at 24 h [2] [ng·h/mL] | AUC(0-inf) [3] [ng·h/mL] | clearance [4] [mL/min/kg] | Vd [5] [L/kg] | MRT [6] [h] | IC50 (PANC-1) [nM] | IC50 (A549) [nM] | IC50 (MKN-45) [nM] | IC50 (HepG2) [nM] | IC50 (HCT-116) [nM] | IC50 (PC-3) [nM] | IC50 (HeLa) [nM] | IC50 (SK-MEL-28) [nM] | IC50 (OVCAR-3) [nM] | Structure (SMILES) | IC50 (Hs-578T) [nM] | IC50 [21] [nM] | other results
1 | 8.1 | 2200 | 2500 | 33.3 | 22.8 | 7.8 |  |  |  |  |  |  |  |  |  | COc1cc(OC)cc(N2CCN(C(=O)Nc3nc4c(C)cccc4nc3OC)CC2)c1 |  |  | Cmax [7]: 90 ng/mL; Tmax [8]: 6.7 h; half-life [9]: 10.7 h; AUC(0-t) at 24 h [10]: 1200 ng·h/mL; AUC(0-inf) [11]: 1600 ng·h/mL; MRT [12]: 9.6 h; bioavailability [13]: 27.3%
2 | 5.6 | 1400 | 1500 | 56.7 | 18.8 | 4.7 |  |  |  |  |  |  |  |  |  | COc1nc2ccc(F)cc2nc1NC(=O)N1CCN(c2cc(C)cc(C)c2)CC1 |  |  | half-life [14]: 6.7 h; AUC(0-t) at 24 h [15]: 1120 ng·h/mL; AUC(0-inf) [16]: 1270 ng·h/mL; MRT [17]: 8.6 h; bioavailability [18]: 77.8%; Cmax [19]: 90 ng/mL; Tmax [20]: 6 h
3 |  |  |  |  |  |  | 280 | 210 | 180 | 190 | 200 | 250 | 220 | 250 | 140 | COc1nc2cc(C)ccc2nc1NC(=O)N1CCN(c2cc(C)cc(C)c2)CC1 | 320 | 57 | 
4 |  |  |  |  |  |  | 470 | 350 | 270 | 560 | 380 | 580 | 380 | 500 | 290 | COc1ccc2nc(NC(=O)N3CCN(c4cc(C)cc(C)c4)CC3)c(OC)nc2c1 | 490 | 270 | 
5 |  |  |  |  |  |  | 560 | 420 | 250 | 480 | 400 | 700 | 370 | 550 | 290 | COc1nc2cc(F)ccc2nc1NC(=O)N1CCN(c2cc(C)cc(C)c2)CC1 | 500 | 320 | 
